High-throughput results (PubChem)
SENP8 block-1 = human SENP8 protease inhibitors, primary screen, biochemical, fluorescence, Nedd8 protein substrate, uHTS. Sentrin-specific protease 8 (Homo sapiens), Q96LD8. recombinant SENP8. inhibition, % at 20 µM. 360,000 tested, 0.64% active; in the data active = inhibition mostly above about 40%, no sharp cut-off; inactive = mostly below about 27%
Target sequence (Q96LD8 whole entry, looked up): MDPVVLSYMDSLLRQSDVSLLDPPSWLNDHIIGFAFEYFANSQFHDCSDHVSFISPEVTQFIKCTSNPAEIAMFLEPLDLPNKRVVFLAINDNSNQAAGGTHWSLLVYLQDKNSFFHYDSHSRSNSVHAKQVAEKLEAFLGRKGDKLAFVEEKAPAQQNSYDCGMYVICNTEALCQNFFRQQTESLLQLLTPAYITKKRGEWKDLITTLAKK
SENP6 block = SENP6 protease inhibitors, primary screen, biochemical, luminescence, uHTS; Recombinant SENP6 catalytic domain, aminoluciferin luminescence; inhibition, % at 10 µM; 330,000 tested, 1.8% active; AID 2599, 2010;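 active = inhibition above about 50% at the single tested dose, limit read from the data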
SENP8 block-2 = SENP8 protease inhibitors, primary screen, biochemical, luminescence; Sentrin-specific protease 8 (Homo sapiens), Q96LD8; purified SENP8, Z-RLRGG-aminoluciferin cleavage; inhibition, % at 10 µM; 330,000 tested, 1.2% active; in the data active = inhibition above about 50%
SENP1 inh = human SENP1 catalytic domain inhibitors, primary screen, biochemical, FRET, uHTS; 360,000 tested, 0.21% active; Sentrin-specific protease 1 (Homo sapiens), Q9P0U3; inhibition, % at 10 µM; recombinant SENP1 catalytic domain, CyPet-SUMO1-YPet FRET cleavage;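 active = inhibition at least 30% at 10 µM, raw YFP signal under a set limit, fluorescence ratio 0.5 to 1.5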
Target sequence (Q9P0U3 419-644 limits assumed): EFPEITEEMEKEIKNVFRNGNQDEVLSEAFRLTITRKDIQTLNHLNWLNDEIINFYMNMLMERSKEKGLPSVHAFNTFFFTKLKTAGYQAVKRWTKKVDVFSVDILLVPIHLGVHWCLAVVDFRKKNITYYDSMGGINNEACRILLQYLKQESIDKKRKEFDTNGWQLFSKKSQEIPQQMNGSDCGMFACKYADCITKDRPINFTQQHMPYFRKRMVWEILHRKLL
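Assay system: hSENP1 catalytic domain, recombinant. Amount: SENP1 enzyme, 20 pM final. Schedule: 50 min reaction, RT, dark. Technique: FRET, CFP and YFP emission. Control set: no-enzyme wells low, DMSO-plus-enzyme wells high control.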
SENP7 inh = SENP7 protease inhibitors, primary screen, biochemical, luminescence, uHTS; Sentrin-specific protease 7 (Homo sapiens), Q9BQF6; recombinant SENP7, Z-RLRGG-aminoluciferin luminescence, 40 min; inhibition, % at 5 µM; 330,000 tested, 1.5% active;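 active = inhibition above about 50% at the single test dose, limit read from the data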
SENP8 inh conf = human SENP8 protease inhibitors, confirmation, biochemical, Nedd8 protein substrate, single concentration. shares compounds with SENP8 block-1. purified SENP8, Nedd8-AMC/pro-Nedd8 cleavage fluorescence, 30 min. inhibition, % at 25 µM. 1,400 tested, 15% active. AID 624319, 2012; in the data active = inhibition mostly above about 39%, no sharp cut-off; inactive = mostly below about 34%
Large screens that a line does not name were inactive (follow-up assays come after a bar, where shown). The list is not random: actives were taken first. Their share in the collection is about 2.5%.

CCC(=O)NC(c1cccs1)c1cc([N+](=O)[O-])c2cccnc2c1OC (centres undefined)	SENP8 block-1 95.9 (no result: SENP6 block, SENP8 block-2, SENP7 inh) | SENP8 inh conf inactive
COc1ccc(-c2csc(NC(=S)NC(=O)/C=C/c3ccco3)n2)cc1Br	SENP8 block-1 43.4 | SENP8 inh conf inactive
Cc1nn(-c2ccccc2)c(Cl)c1/C=N/NC(N)=O	none
CC(=O)C1=C(C)NC(C)=C(C(C)=O)C1c1ccccc1	SENP8 block-1 41 | SENP8 inh conf inactive
CC1C/C(=N/Nc2ccc([N+](=O)[O-])cc2[N+](=O)[O-])CC(C)(C)C1 (centres undefined)	SENP8 block-1 46 | SENP8 inh conf inactive
O=C1NC[C@@H](CCCCN2C[C@H](Cc3ccc(O)cc3)N(Cc3ccccc3)C(=O)C2=O)N(Cc2ccccc2)C1=O	none (no result: SENP6 block, SENP8 block-2, SENP7 inh)
O=C(Nc1ccc(N2CCN(C(=O)c3ccc(Cl)cc3)CC2)cc1)c1ccc([N+](=O)[O-])o1	SENP8 block-1 33 (no result: SENP6 block, SENP8 block-2, SENP7 inh) | SENP8 inh conf inactive
COc1ccc(CNC(=O)Nc2cc(C)cc(C)c2)cc1	SENP8 block-1 42.9 | SENP8 inh conf inactive
O=C(Cn1nc(Cc2ccncc2)c2ccccc2c1=O)N1CCc2ccccc2C1	SENP8 block-1 84 | SENP8 inh conf 94
COc1ccc(C)cc1NC(=O)c1cc2c(s1)CCC2	none
C[C@H](O)[C@@H]1C(=O)N2CCc3c([nH]c4ccccc34)[C@@H]2C[C@@H]1N(C)S(=O)(=O)c1ccccc1	none (no result: SENP6 block, SENP8 block-2, SENP7 inh)
O=C(NCc1ccccc1)c1cc(C2COCCN2C(=O)CCc2ccccc2)on1 (centres undefined)	none (no result: SENP6 block, SENP8 block-2, SENP7 inh)
c1ccc(CN(Cc2cccs2)C(c2cccs2)c2nnnn2C2CCCC2)cc1 (centres undefined)	SENP8 block-1 43 | SENP8 inh conf inactive
C=CCOc1ccc(/C=C2\SC(=S)N(N3CCOCC3)C2=O)cc1	none
CCOC(=O)C1CCN(S(=O)(=O)c2ccc3c(c2)N(C(C)=O)CC(C)S3)CC1 (centres undefined)	none
O=C(Nc1ccc(N2CCCCC2)cc1)c1ccc2ccccc2n1	SENP8 block-1 40.2 | SENP8 inh conf inactive
CCCC(=O)N1CCN(c2ccc(NC(=O)c3ccc([N+](=O)[O-])o3)cc2)CC1	SENP8 block-1 54 (no result: SENP6 block, SENP8 block-2, SENP7 inh) | SENP8 inh conf inactive
Cc1cn(-c2cc(NC(=O)c3ccc(C)c(NC(=O)c4cccc(-c5cn[nH]c(=O)c5)c4)c3)cc(C(F)(F)F)c2)cn1	none
CCNC(=S)NS(=O)(=O)c1ccc(Cl)cc1	none
COCc1[nH][nH]c(=O)c1C=Nc1ccc(Cl)cc1	SENP8 block-1 48 | SENP8 inh conf inactive
CCCn1c(C2CCCN2c2nc(-c3cccc(Br)c3)cs2)nc2ccccc21 (centres undefined)	none
O=C(COC(=O)/C=C/c1ccccc1Cl)Nc1cccnc1Cl	none
COc1ccccc1/C=N\Nc1ccccc1[N+](=O)[O-]	SENP8 block-1 50.5, SENP6 block 94.3, SENP8 block-2 90.2, SENP7 inh 98.9 | SENP8 inh conf inactive
O=S(=O)(c1ccccc1)N(CC1CO1)c1cccc2ccccc12 (centres undefined)	none
CCOc1ccc(N(CC(=O)NC(C)(C)C)C(=O)CCC(=O)Nc2nccs2)cc1	none
O=[N+]([O-])c1cccc(C(=Nc2cccc(Cl)c2)NO)c1	SENP8 block-1 41 | SENP8 inh conf inactive
COc1ccc(C(=O)CC(=O)C(=O)Nc2ccc([N+](=O)[O-])cc2C)cc1	none
COC(=O)c1c(C(=O)OC)c2cccc3cc(-c4ccccc4)c4ccc1c4n32	SENP8 block-1 74 | SENP8 inh conf inactive
Cc1nc2ccccn2c1C(=O)OCC#N	none
Cc1noc(NS(=O)(=O)c2ccc(NC(=O)CCC3CCCC3)cc2)c1C	SENP8 block-1 42.7 | SENP8 inh conf inactive
